Laboratory results: ChEMBL document CHEMBL4311966, “Sulfide, sulfoxide and sulfone bridged acyclic nucleoside phosphonates as inhibitors of the Plasmodium falciparum and human 6-oxopurine phosphoribosyltransferases: Synthesis and evaluation” (Eur J Med Chem, 2019)
pIC50, pKi: −log10 of the molar value.

Tests used:
[1] = Cytotoxicity against human HepG2 cells assessed as cell viability at 10 uM; format: cell-based; conditions: read-out: Activity
Outline: (§1)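 Percent viability of human HepG2 (hepatocellular carcinoma) and CCRF-CEM (T-cell leukemia) cells after exposure to a single fixed prodrug concentration of 10 μM, expressed relative to untreated control cells.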

[2] = Cytotoxicity against human CCRF-CEM cells assessed as cell viability at 10 uM; format: cell-based; conditions: read-out: Activity; outline: as §1
Plasmodium falciparum [3] = assay: Antimalarial activity against Plasmodium falciparum D6 in erythrocytes assessed as reduction in 3H-hypoxanthine uptake incubated for 96 hrs and 3H-hypoxanthine added after 48 hrs of compound addition
Plasmodium falciparum [4] = assay: Antimalarial activity against chloroquine-resistant Plasmodium falciparum W2 in erythrocytes assessed as reduction in 3H-hypoxanthine uptake incubated for 96 hrs and 3H-hypoxanthine added after 48 hrs of compound addition
[5] = target: T1, Hypoxanthine-guanine phosphoribosyltransferase (Homo sapiens, UniProt P00492); assay: Inhibition of human HGPRT using Prib-PP as substrate by Hanes-plot based method
T1 sequence (P00492 whole entry): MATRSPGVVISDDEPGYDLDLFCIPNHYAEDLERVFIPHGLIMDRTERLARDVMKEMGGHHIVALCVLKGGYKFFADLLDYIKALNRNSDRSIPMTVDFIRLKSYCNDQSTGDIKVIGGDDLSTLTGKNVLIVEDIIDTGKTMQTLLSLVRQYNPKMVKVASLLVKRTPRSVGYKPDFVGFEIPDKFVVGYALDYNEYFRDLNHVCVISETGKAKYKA

[6] = Inhibition of Plasmodium falciparum HGPRT using xanthine as substrate by Hanes-plot based method
Outline: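 Ki was determined for PfHGXPRT using xanthine as the substrate, under the conditions used for human HGPRT. The reaction was followed spectrophotometrically at 255 nm, with Δε 4670 M⁻¹ cm⁻¹. Km for xanthine was 189 ± 18 μM.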

[7] = Selectivity index, ratio of Ki for human HGPRT to Ki for Plasmodium falciparum HGPRT

Row | Structure (SMILES) | pKi [5] | Ratio Ki [7] | viability at 10 µM [1] | viability at 10 µM [2] | pIC50 (Plasmodium falciparum [3]) | pIC50 (Plasmodium falciparum [4]) | pKi [6]
1 | CC(C)OC(=O)[C@H](Cc1ccccc1)NP(=O)(CCSCCn1cnc2c(=O)[nH]cnc21)N[C@@H](Cc1ccccc1)C(=O)OC(C)C | – | – | 90% | 100% | 5.36 | 5.27 | –
2 | CC(C)OC(=O)[C@H](Cc1ccccc1)NP(=O)(CSCCCn1cnc2c(=O)[nH]c(N)nc21)N[C@@H](Cc1ccccc1)C(=O)OC(C)C | – | – | 95% | 98% | 5.40 | 5.28 | –
3 | O=c1[nH]cnc2c1ncn2CCSCCP(=O)(O)O | 5.30 | 25 | – | – | – | – | 6.70
4 | O=c1[nH]cnc2c1ncn2CCCS(=O)(=O)CP(=O)(O)O | 4.34 | 10 | – | – | – | – | 5.35
5 | O=c1[nH]cnc2c1ncn2CC[S+]([O-])CCP(=O)(O)O (configuration not stated) | 5.40 | 4 | – | – | – | – | 6.00
6 | O=c1[nH]cnc2c1ncn2CCCSCP(=O)(O)O | < 4.10 | > 26 | – | – | – | – | 5.52
7 | O=c1[nH]cnc2c1ncn2CCS(=O)(=O)CCP(=O)(O)O | < 4.05 | > 22 | – | – | – | – | 5.40
8 | CC(C)OC(=O)[C@H](Cc1ccccc1)NP(=O)(CCSCCn1cnc2c(=O)[nH]c(N)nc21)N[C@@H](Cc1ccccc1)C(=O)OC(C)C | – | – | 83% | 106% | 5.27 | 5.36 | –

The remaining compounds from weak to strong by pKi [5], led by results:

Row | pKi [5] | Ratio Ki [7] | Structure (SMILES) | viability at 10 µM [1] | viability at 10 µM [2] | pIC50 (Plasmodium falciparum [3]) | pIC50 (Plasmodium falciparum [4]) | pKi [6]
9 | 4.96 | 2.8 | O=c1[nH]cnc2c1ncn2CCC[S+]([O-])CP(=O)(O)O (configuration not stated) | – | – | – | – | 5.40
10 | 5.52 | 15 | Nc1nc2c(ncn2CCC[S+]([O-])CP(=O)(O)O)c(=O)[nH]1 (configuration not stated) | – | – | – | – | 6.70
11 | 5.85 | 1.3 | Nc1nc2c(ncn2CCCSCP(=O)(O)O)c(=O)[nH]1 | – | – | – | – | 5.96
12 | 6.40 | 4 | Nc1nc2c(ncn2CCSCCP(=O)(O)O)c(=O)[nH]1 | – | – | – | – | 7.00
13 | 6.70 | 0.7 | Nc1nc2c(ncn2CC[S+]([O-])CCP(=O)(O)O)c(=O)[nH]1 (configuration not stated) | – | – | – | – | 6.52
